How the values were obtained:
HT-29 = test: Cytotoxicity against human HT29 cells after 48 hrs by SRB assay; format: functional, cell-based; settings: Homo sapiens, HT-29, 48 h; for CC50: read-out: LC50 (the source's name)
How it was run: (§1)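 Cells grown in RPMI 1640 with 10% FBS and penicillin/streptomycin at 37 °C and 5% CO₂, trypsinized, then seeded at 5 × 10³/well. After 18 h drug-free attachment, samples in DMSO/EtOH/PBS (0.5:0.5:99) were added for 48 h continuous exposure. Cells were fixed with cold TCA (1 h, 4 °C) and stained with SRB (10 min). Tris-solubilized stain read at 490 nm. Triplicate wells, mean ± SD; GI₅₀ derived.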

[1] = Cytotoxicity against human IGROV cells after 48 hrs by SRB assay; format: functional; settings: for CC50: read-out: LC50 (the source's name); how it was run: as §1
SK-MEL-28 = test: Cytotoxicity against human SK-MEL-28 cells after 48 hrs by SRB assay; format: functional, cell-based; settings: Homo sapiens, SK-MEL-28, 48 h; for CC50: read-out: LC50 (the source's name); how it was run: as §1
A549 = test: Cytotoxicity against human A549 cells after 48 hrs by SRB assay; format: functional, cell-based; settings: Homo sapiens, A549, 48 h; how it was run: as §1
PANC-1 = test: Cytotoxicity against human PANC1 cells after 48 hrs by SRB assay; format: functional; settings: PANC-1, 48 h; for CC50: read-out: LC50 (the source's name); how it was run: as §1
SK-BR-3 = test: Cytotoxicity against human SKBR3 cells after 48 hrs by SRB assay; format: functional; settings: SK-BR-3, 48 h; for GI50: read-out: GI50; for CC50: read-out: LC50 (the source's name); how it was run: as §1
HeLa = test: Cytotoxicity against human HeLa cells after 48 hrs by SRB assay; format: functional; settings: for CC50: read-out: LC50 (the source's name); how it was run: as §1
[2] = Cytotoxicity against human IGROV-ET cells after 48 hrs by SRB assay; format: functional; settings: for CC50: read-out: LC50 (the source's name); how it was run: as §1
LoVo [3] = test: Cytotoxicity against human LoVo cells after 48 hrs by SRB assay; format: functional; settings: for CC50: read-out: LC50 (the source's name)
K562 = test: Cytotoxicity against human K562 cells after 48 hrs by SRB assay; format: functional; settings: K562, 48 h; for CC50: read-out: LC50 (the source's name); how it was run: as §1
LoVo [4] = test: Cytotoxicity against human doxorubicin resistant LoVo cells after 48 hrs by SRB assay; format: functional; settings: for CC50: read-out: LC50 (the source's name); how it was run: as §1
[5] = Cytotoxicity against human HeLa-APL cells after 48 hrs by SRB assay; format: functional; how it was run: as §1
LNCaP = test: Cytotoxicity against human LNcaP cells after 48 hrs by SRB assay; format: functional; settings: for CC50: read-out: LC50 (the source's name); how it was run: as §1
DU-145 = test: Cytotoxicity against human DU145 cells after 48 hrs by SRB assay; format: functional, cell-based; settings: Homo sapiens, DU-145, 48 h; for CC50: read-out: LC50 (the source's name); how it was run: as §1

C/C=C1\NC(=O)[C@H](Cc2ccccc2)NC(=O)[C@@H](C(C)C)NC(=O)[C@@H]([C@H](C)CC)NC(=O)[C@H](NC(=O)[C@H](NC(=O)[C@H](CCCN)NC(=O)[C@H]2CCCN2C(=O)[C@H](NC(=O)[C@@H](NC(=O)[C@@H](NC(=O)[C@H](NC(=O)CCCC(C)C)C(C)C)[C@@H](C)O)C(C)C)C(C)C)[C@H](C)CC)[C@H](C)OC(=O)[C@H](C(C)C)NC1=O [KAHALALIDE F] gave a GI50 (HT-29) of 0.432 µM, a TGI (HT-29) of 0.915 µM and a CC50 (HT-29) of 2.24 µM. It also gave a TGI [1] of 1.18 µM, a GI50 ([1]; read-out: GI50) of 0.493 µM and a CC50 [1] of 3.22 µM. For the same compound, the TGI (SK-MEL-28) was 2.26 µM, the GI50 (SK-MEL-28; read-out: GI50) was 1.19 µM and the CC50 (SK-MEL-28) was 4.5 µM. The LC50 (A549) was 4.52 µM, the TGI (A549) was 2.2 µM and the GI50 (A549; read-out: GI50) was 1.16 µM. It also gave a GI50 (PANC-1) of 1.77 µM, a TGI (PANC-1) of 3.33 µM and a CC50 (PANC-1) of 5.07 µM. For the same compound, the TGI (SK-BR-3) was 0.81 µM, the GI50 (SK-BR-3) was 0.363 µM and the CC50 (SK-BR-3) was 1.98 µM. For the same compound, the GI50 (HeLa) was 0.965 µM, the TGI (HeLa) was 1.97 µM and the CC50 (HeLa) was 4.73 µM. It also gave a TGI [2] of 1.3 µM, a GI50 ([2]; read-out: GI50) of 0.55 µM and a CC50 [2] of 3.28 µM. The GI50 (LoVo [3]) was 0.334 µM, the TGI (LoVo [3]) was 0.614 µM and the CC50 (LoVo [3]) was 1.51 µM. For the same compound, the GI50 (K562) was 1.93 µM, the TGI (K562) was 3.32 µM and the CC50 (K562) was 5.28 µM. For the same compound, the GI50 (LoVo [4]) was 0.299 µM, the TGI (LoVo [4]) was 0.485 µM and the CC50 (LoVo [4]) was 1.47 µM. For the same compound, the GI50 [5] was 0.975 µM, the LC50 (concentration giving 50% net cell kill) [5] was 4.29 µM and the TGI [5] was 2.02 µM. For the same compound, the GI50 (LNCaP) was 0.96 µM, the TGI (LNCaP) was 1.96 µM and the CC50 (LNCaP) was 4.26 µM. For the same compound, the TGI (DU-145) was 1.72 µM, the GI50 (DU-145; read-out: GI50) was 0.931 µM and the CC50 (DU-145) was 3.72 µM.

Work on C/C=C1\NC(=O)[C@H](Cc2ccccc2)NC(=O)[C@@H](C(C)C)NC(=O)[C@@H]([C@H](C)CC)NC(=O)[C@H](NC(=O)[C@H](NC(=O)[C@H](CCCN)NC(=O)[C@H]2CCCN2C(=O)[C@H](NC(=O)[C@@H](NC(=O)[C@@H](NC(=O)[C@H](NC(=O)CC[C@@H](C)CC)C(C)C)[C@@H](C)OC(=O)C(F)(F)F)C(C)C)C(C)C)[C@H](C)CC)[C@H](C)OC(=O)[C@H](C(C)C)NC1=O yielded a GI50 (HT-29) of 0.241 µM, a TGI (HT-29) of 0.257 µM and a CC50 (HT-29) of 0.271 µM. For the same compound, the GI50 [1] was 0.345 µM, the GI50 ([1]; read-out: GI50) was 0.287 µM and the CC50 [1] was 0.508 µM. The GI50 (SK-MEL-28) was 0.772 µM, the GI50 (SK-MEL-28; read-out: GI50) was 0.716 µM and the CC50 (SK-MEL-28) was 0.839 µM. The GI50 (A549) was 0.882 µM, the LC50 (A549) was 0.101 µM and the GI50 (A549; read-out: GI50) was 7.7 µM. The GI50 (PANC-1) was 1.43 µM, the TGI (PANC-1) was 1.66 µM and the CC50 (PANC-1) was 1.66 µM. The TGI (SK-BR-3) was 0.218 µM, the GI50 (SK-BR-3) was 0.203 µM and the CC50 (SK-BR-3) was 0.141 µM. It also gave a GI50 (HeLa) of 0.294 µM, a TGI (HeLa) of 0.553 µM and a CC50 (HeLa) of 0.818 µM. For the same compound, the GI50 [2] was 0.191 µM, the GI50 ([2]; read-out: GI50) was 0.231 µM and the CC50 [2] was 0.468 µM. The GI50 (LoVo [3]) was 0.212 µM, the TGI (LoVo [3]) was 0.257 µM and the CC50 (LoVo [3]) was 0.31 µM. For the same compound, the CC50 (K562) was 0.181 µM, the GI50 (LoVo [4]) was 0.189 µM and the TGI (LoVo [4]) was 0.222 µM. The CC50 (LoVo [4]) was 1.4 µM, the GI50 [5] was 0.499 µM and the LC50 (concentration giving 50% net cell kill) [5] was 0.892 µM. The TGI [5] was 0.745 µM, the GI50 (LNCaP) was 0.61 µM and the TGI (LNCaP) was 1.02 µM. The CC50 (LNCaP) was 1.4 µM, the GI50 (DU-145) was 0.752 µM and the GI50 (DU-145; read-out: GI50) was 0.617 µM. It also gave a CC50 (DU-145) of 0.914 µM.

In the case of C/C=C1\NC(=O)[C@H](Cc2ccccc2)NC(=O)[C@@H](C(C)C)NC(=O)[C@@H]([C@H](C)CC)NC(=O)[C@H](NC(=O)[C@H](NC(=O)[C@H](CCCN)NC(=O)[C@H]2CCCN2C(=O)[C@H](NC(=O)[C@@H](NC(=O)[C@@H](NC(=O)[C@@H](Cc2ccccc2)NC(=O)CCCC(C)C)[C@@H](C)O)C(C)C)C(C)C)[C@H](C)CC)[C@H](C)OC(=O)[C@H](C(C)C)NC1=O, the CC50 (HT-29) is reported as 5.59 µM, the GI50 [1] is reported as 0.862 µM and the GI50 ([1]; read-out: GI50) is reported as 2.01 µM. It also gave a CC50 [1] of 0.449 µM, a TGI (SK-MEL-28) of 2.92 µM and a GI50 (SK-MEL-28; read-out: GI50) of 2.64 µM. The CC50 (SK-MEL-28) was 1.4 µM, the LC50 (A549) was 1.84 µM and the TGI (A549) was 2.75 µM. The GI50 (A549; read-out: GI50) was 2.65 µM, the GI50 (PANC-1) was 5.44 µM and the TGI (PANC-1) was 4.76 µM. It also gave a CC50 (PANC-1) of 2.45 µM, a TGI (SK-BR-3) of 2.19 µM and a GI50 (SK-BR-3) of 2.34 µM. For the same compound, the CC50 (SK-BR-3) was 1.67 µM, the GI50 (HeLa) was 2.21 µM and the TGI (HeLa) was 2.69 µM. It also gave a CC50 (HeLa) of 1.01 µM, a TGI [2] of 1.73 µM and a GI50 ([2]; read-out: GI50) of 2.24 µM. For the same compound, the CC50 [2] was 0.68 µM, the GI50 (LoVo [3]) was 2.62 µM and the TGI (LoVo [3]) was 2.71 µM. It also gave a CC50 (LoVo [3]) of 2.8 µM, a GI50 (K562) of 3.4 µM and a TGI (K562) of 4.68 µM. For the same compound, the CC50 (K562) was 2.36 µM, the GI50 [5] was 0.179 µM and the LC50 (concentration giving 50% net cell kill) [5] was 1.28 µM. For the same compound, the TGI [5] was 1.7 µM, the GI50 (LNCaP) was 2.28 µM and the TGI (LNCaP) was 3.13 µM. For the same compound, the CC50 (LNCaP) was 1.49 µM, the TGI (DU-145) was 3.68 µM and the GI50 (DU-145; read-out: GI50) was 3.9 µM. It also gave a CC50 (DU-145) of 1.6 µM.
